From the M2OR odorant receptor database

These compounds were tested against T1, OR2M3 (Homo sapiens) (UniProt Q8NG83). Conditions: stereoisomer not certain.
T1 sequence (whole entry): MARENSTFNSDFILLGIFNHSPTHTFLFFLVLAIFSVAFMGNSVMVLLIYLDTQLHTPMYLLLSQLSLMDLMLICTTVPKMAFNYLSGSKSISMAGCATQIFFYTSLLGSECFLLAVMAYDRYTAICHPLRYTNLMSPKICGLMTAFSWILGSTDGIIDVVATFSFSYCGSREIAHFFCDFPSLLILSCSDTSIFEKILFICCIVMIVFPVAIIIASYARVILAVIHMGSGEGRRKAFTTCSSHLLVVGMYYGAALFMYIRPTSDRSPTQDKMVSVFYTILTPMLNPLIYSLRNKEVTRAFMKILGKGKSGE
Procedure, shortened: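 Whether a receptor–molecule pair is responsive (active) rests on the original authors' judgment that its measured signal was statistically different from baseline. Pairs without that judgment are non-responsive (inactive). Sources used varied assay methods, commonly transient luciferase assays in mammalian cell lines.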
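Further: active if original authors judged signal statistically different from baseline.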

Row | Structure (SMILES) | odorant receptor agonist call
1 | SCCc1ccccc1 | inactive
2 | CCCCCCCC(=O)[O-].[H+] | inactive
3 | CCCSSSCCC | inactive
4 | Cc1occc(=O)c1O | inactive
5 | CCCCCC=CC=CC=O | inactive
6 | CCC(=O)C(C)S (configuration not stated) | inactive
7 | CCCC(S)C(C)CO (configuration not stated) | active
8 | CC(=O)OCCc1ccccc1 | inactive
9 | CCCCCCCC(C)=O | inactive
10 | COc1cccc(OC)c1O | inactive
11 | CCC(C)c1nccnc1OC (configuration not stated) | inactive
12 | C=Cc1ccc(O)c(OC)c1 | inactive
13 | CCCCCCCC1CCC(=O)O1 (configuration not stated) | inactive
14 | CCCCC(CC)CCC(=O)O (configuration not stated) | inactive
15 | C=C(C)c1ccc(C)cc1 | inactive
16 | CCCCCCOC(C)=O | inactive
17 | CCCCC(C)CCC(=O)O (configuration not stated) | inactive
18 | CCOC(=O)CCSC | inactive
19 | COc1nccnc1C(C)C | inactive

Row | Structure (SMILES) | odorant receptor agonist call
20 | Cc1cccc(C)c1O | inactive
21 | CC(=O)c1cnccn1 | inactive
22 | CCCCCC1CCCC(=O)O1 (configuration not stated) | inactive
23 | Cc1occc1S | inactive
24 | CC(=O)OCCC(C)C | inactive
25 | COc1nccnc1CC(C)C | inactive
26 | CCCCCC1CCC(=O)O1 (configuration not stated) | inactive
27 | CC(C)CCCCCCCCCCC=O | inactive
28 | C=CCSC | inactive
29 | COc1ccc2ccc(=O)oc2c1 | inactive
30 | CC=O | inactive
31 | CCCCCC(=O)OCC | inactive
32 | CCC=O | inactive
33 | CCCCC(=O)O | inactive
34 | CCC(=O)C1=NCCC1 | inactive
35 | CSSSC | inactive
36 | CCCC=CC=O | inactive
37 | CC=CC(=O)C1=C(C)C=CCC1(C)C | inactive
